Source: ChEMBL document CHEMBL1123335, “Synthesis and class III antiarrhythmic activity of (phenylbut-2-enyl)ammonium salts. Effect of conformation on activity” (J Med Chem, 1986)
Where “and” joins values, the source holds several entries; their conditions need not be identical. Identical values can stand only once.

Legend:
Canis familiaris [1] = experiment: Compound was evaluated for intraduodenal bioavailability in anesthetized dogs measured as mean blood pressure at a dose of 10/60 range; 13/23; format: ADME, organism-based, Canis lupus familiaris, Artery; conditions: dog, in vivo
In short: (§1)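 Pentobarbital-anesthetized (30 mg/kg i.v.) dogs, 8–20 kg, either sex. Compound given intraduodenally as a 0.5% tragacanth suspension, usually as two doses, the second cumulative. HR, BP, FRP and conduction were measured at 15, 30 and 45 min postdose. Mean BP reported as % change from control, low dose/high dose, for each animal.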

Canis familiaris [2] = organism: Canis familiaris; experiment: Intracellular electrophysiology in canine Purkinje fiber measured as maximum prolongation of APD95 observed at a dose of 10 uM; format: functional, Canis lupus familiaris
In short: (§2)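 Canine Purkinje fibers superfused at 37 ± 0.5 °C, pH 7.35–7.40 (95:5 O2/CO2), paced at 1.0 Hz (2-ms pulses, 2× diastolic threshold). Fibers stabilized up to 1 h. Intracellular microelectrode (3 M KCl) recording of APD95, 30 min exposure per concentration across 10^-8–10^-4 M. Value is concentration giving 20% APD95 prolongation, or maximum prolongation with its concentration.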

Canis familiaris [3] = organism: Canis familiaris; experiment: Intracellular electrophysiology in canine Purkinje fiber measured as concentration that caused 20% prolongation of action potential duration (APD95); format: functional, Canis lupus familiaris; in short: as §2
Canis familiaris [4] = organism: Canis familiaris; experiment: Intracellular electrophysiology in canine potential (Vmax) at a dose range.; format: functional; conditions: Canis lupus familiaris
In short: (§3)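 Canine Purkinje fibers at 37 ± 0.5 °C, gassed 95:5 O2/CO2 (pH 7.35–7.40), stimulated at 1.0 Hz. Maximum upstroke velocity (Vmax) recorded by glass microelectrode after up to 1 h stabilization. Compounds tested at 10^-8–10^-4 M with 30 min exposure per concentration. Reported as maximum observed effect on Vmax and the concentration at which it occurred.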

Canis familiaris [5] = organism: Canis familiaris; experiment: Compound was evaluated for intracellular electrophysiology in canine potential (Vmax) at a dose of 10 uM; format: functional, Canis lupus familiaris; in short: as §3
Canis familiaris [6] = experiment: In vivo antiarrhythmic efficacy in anesthetized dogs; 2/3
Canis familiaris [7] = experiment: In vivo antiarrhythmic efficacy in anesthetized dogs; Inactive at 3 mg/kg
Canis familiaris [8] = experiment: In vivo antiarrhythmic efficacy in anesthetized dogs
Canis familiaris [9] = organism: Canis familiaris; experiment: Compound was evaluated for intracellular electrophysiology in canine potential (Vmax) at a dose of 1 uM; format: functional, Canis lupus familiaris; conditions: at 1 µM
Canis familiaris [10] = organism: Canis familiaris; experiment: Compound was evaluated for intracellular electrophysiology in canine potential (Vmax) at a dose range of 0.01-10 uM; format: functional; conditions: Canis lupus familiaris; at 0.01 to 10 µM
In short: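 Isolated cardiac fibres superfused with bicarbonate/glucose salt solution gassed 95:5 O2/CO2 (pH 7.35–7.40), 37 ± 0.5 °C. Bipolar stimulation at 1.0 Hz with 2-ms square pulses at twice diastolic threshold. Intracellular recording with 3 M KCl glass microelectrodes after up to 1 h stabilization. Each concentration (10^-8–10^-4 M) applied for 30 min. Value is the maximum Vmax effect and the concentration at which it occurred, per study.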

Canis familiaris [11] = organism: Canis familiaris; experiment: Compound was evaluated for intracellular electrophysiology in canine potential (Vmax) at a dose of 100 uM; format: functional; conditions: Canis lupus familiaris; in short: as §3
Canis familiaris [12] = organism: Canis familiaris; experiment: Compound was evaluated for intracellular electrophysiology in canine Purkinje fiber measured as concentration that caused 20% prolongation of action potential duration (APD95) at a dose range of 0.01-10 uM; NR=Not reached; format: functional; conditions: Canis lupus familiaris; in short: as §2
Canis familiaris [13] = experiment: In vivo antiarrhythmic efficacy in anesthetized dogs; 2/2
Canis familiaris [14] = experiment: Compound was evaluated for intraduodenal bioavailability in anesthetized dogs measured as mean blood pressure at a dose of 10/30 range; 8/8; format: ADME, organism-based, Canis lupus familiaris, Artery; conditions: dog, in vivo; in short: as §1
Canis familiaris [15] = organism: Canis familiaris; experiment: Compound was evaluated for intracellular electrophysiology in canine Purkinje fiber measured as concentration that caused 20% prolongation of action potential duration (APD95) at a dose range of 0.01-1 uM; format: functional, Canis lupus familiaris; in short: as §2
Canis familiaris [16] = organism: Canis familiaris; experiment: Compound was evaluated for intracellular electrophysiology in canine Purkinje fiber measured as maximum prolongation of APD95 observed at a dose of 1 uM; format: functional, Canis lupus familiaris; in short: as §2
Canis familiaris [17] = experiment: Compound was evaluated for intraduodenal bioavailability in anesthetized dogs measured as mean blood pressure at a dose of 10/30 range; 6/2; format: ADME, organism-based, Canis lupus familiaris, Artery; conditions: dog, in vivo; in short: as §1
Canis familiaris [18] = experiment: Compound was evaluated for intraduodenal bioavailability in anesthetized dogs measured as mean blood pressure at a dose of 10/30 range; 10/31; format: ADME, organism-based, Canis lupus familiaris, Artery; conditions: dog, in vivo; in short: as §1
Canis familiaris [19] = organism: Canis familiaris; experiment: Compound was evaluated for intracellular electrophysiology in canine Purkinje fiber measured as maximum prolongation of APD95 observed at 10 uM; format: functional, Canis lupus familiaris; in short: as §2
Canis familiaris [20] = organism: Canis familiaris; experiment: Compound was evaluated for intracellular electrophysiology in canine potential (Vmax) at 10 uM; format: functional; conditions: Canis lupus familiaris; in short: as §3
Canis familiaris [21] = organism: Canis familiaris; experiment: Compound was evaluated for intracellular electrophysiology in canine potential (Vmax) at a dose range of 100 uM; format: functional; conditions: Canis lupus familiaris; in short: as §3
Canis familiaris [22] = organism: Canis familiaris; experiment: Compound was evaluated for intracellular electrophysiology in canine Purkinje fiber measured as maximum prolongation of APD95 observed at a dose range of 100 uM; format: functional, Canis lupus familiaris; in short: as §2
Canis familiaris [23] = experiment: Compound was evaluated for intraduodenal bioavailability in anesthetized dogs measured as mean blood pressure at a dose of 10/30 range; 2/16; format: ADME, organism-based, Canis lupus familiaris, Artery; conditions: dog, in vivo; in short: as §1
Canis familiaris [24] = experiment: Compound was evaluated for intraduodenal bioavailability in anesthetized dogs measured as mean blood pressure at a dose of 3 range; format: ADME, organism-based, Canis lupus familiaris, Artery; conditions: dog, in vivo, other; in short: as §1
Canis familiaris [25] = experiment: Compound was evaluated for intraduodenal bioavailability in anesthetized dogs measured as mean blood pressure at a dose of 10/30 range; 19/3; format: ADME, organism-based, Canis lupus familiaris, Artery; conditions: dog, in vivo; in short: as §1
Canis familiaris [26] = organism: Canis familiaris; experiment: Compound was evaluated for intracellular electrophysiology in canine Purkinje fiber measured as concentration that caused 20% prolongation of action potential duration (APD95) at a dose range of 0.1-10 uM; format: functional, Canis lupus familiaris; in short: as §2
Canis familiaris [27] = organism: Canis familiaris; experiment: Compound was evaluated for intracellular electrophysiology in canine Purkinje fiber measured as concentration that caused 20% prolongation of action potential duration (APD95) at a dose range of 0.01-100 uM; format: functional, Canis lupus familiaris; in short: as §2
Canis familiaris [28] = organism: Canis familiaris; experiment: Compound was evaluated for intracellular electrophysiology in canine Purkinje fiber measured as maximum prolongation of APD95 observed at 1 uM; format: functional, Canis lupus familiaris; in short: as §2
Canis familiaris [29] = organism: Canis familiaris; experiment: Compound was evaluated for intracellular electrophysiology in canine Purkinje fiber measured as concentration that caused 20% prolongation of action potential duration (APD95) at a dose range of 0.1-100 uM; format: functional, Canis lupus familiaris; in short: as §2
Canis familiaris [30] = organism: Canis familiaris; experiment: Compound was evaluated for intracellular electrophysiology in canine potential (Vmax) at 100 uM; format: functional; conditions: Canis lupus familiaris; in short: as §3
Canis familiaris [31] = organism: Canis familiaris; experiment: Concentration at which maximum observed effect on the action potential (Vmax) at a dose range of 0.1-100 uM occurred; 2/2; format: functional, Canis lupus familiaris
Canis familiaris [32] = organism: Canis familiaris; experiment: Compound was evaluated for intracellular electrophysiology in canine uM; format: functional; conditions: Canis lupus familiaris; in short: as §3
Canis familiaris [33] = experiment: Compound was evaluated for intraduodenal bioavailability in anesthetized dogs measured as mean blood pressure at a dose of 10/30 range; 8/49; format: ADME, organism-based, Canis lupus familiaris, Artery; conditions: dog, in vivo; in short: as §1

SMILES: CCCCCCC[N+](CC)(CC)C/C=C\Cc1cccc(Cl)c1Cl.Cc1ccc(S(=O)(=O)[O-])cc1
- Bioavailabiility (Canis familiaris [1]): 13%
- APD95 (Canis familiaris [2]): 35%
- C20 (Canis familiaris [3]): 2 µM
- Vmax (Canis familiaris [4]): Minimal

SMILES: CCCCCCC[N+](CC)(CC)CCCCc1ccc(Cl)cc1.O=P([O-])(O)O [CLOFILIUM PHOSPHATE]
- APD95 (Canis familiaris [5]): 78% and 27%
- Efficacy (Canis familiaris [6]): 2
- APD95 (Canis familiaris [2]): 29% and 46%
- Effective dose (Canis familiaris [7]): 0.5 mg/kg
- C20 (Canis familiaris [3]): 2 µM
- Effective dose (Canis familiaris [8]): 0.1 mg/kg
- APD95 (Canis familiaris [9]): 25% and 29%
- Vmax (Canis familiaris [10]): -21%

SMILES: CCN(CC)CC#CCc1ccc(Cl)cc1.Cl
- APD95 (Canis familiaris [2]): -6%
- Vmax (Canis familiaris [11]): -34%
- C20 (Canis familiaris [12]): Not reached

SMILES: CCCCCCC[N+](CC)(CC)C/C=C\Cc1ccc(Cl)cc1.O=P([O-])(O)O
- Efficacy (Canis familiaris [13]): 2
- APD95 (Canis familiaris [2]): 28% and 29% and 23%
- Effective dose (Canis familiaris [8]): 0.3 mg/kg

SMILES: CCCCCCC[N+](CC)(CC)C/C=C\Cc1ccccc1Cl.[Cl-]
- Bioavailabiility (Canis familiaris [14]): 8%
- Efficacy (Canis familiaris [13]): 2
- C20 (Canis familiaris [15]): <0.1 µM
- APD95 (Canis familiaris [2]): 16%
- APD95 (Canis familiaris [16]): 72%
- C20 (Canis familiaris [12]): Not reached
- Bioavailabiility (Canis familiaris [17]): 6%
- Vmax (Canis familiaris [4]): Minimal

SMILES: CCCCCCC[N+](CC)(CC)C/C=C/Cc1ccc(Cl)cc1.Cc1ccc(S(=O)(=O)[O-])cc1
- C20 (Canis familiaris [3]): <1 µM and 1.9 µM and 1.4 µM

SMILES: CCN(CC)C/C=C\Cc1ccc([N+](=O)[O-])cc1.Cl
- Bioavailabiility (Canis familiaris [18]): 10%
- C20 (Canis familiaris [3]): 0.9 µM
- APD95 (Canis familiaris [19]): 25%
- Vmax (Canis familiaris [20]): -13%

SMILES: CCN(CC)C/C(C)=C(/C)Cc1ccc([N-]S(C)(=O)=O)cc1.[Na+]
- Vmax (Canis familiaris [21]): -13%
- C20 (Canis familiaris [3]): 2.2 µM
- APD95 (Canis familiaris [22]): 78%
- Bioavailabiility (Canis familiaris [23]): 2%

SMILES: CCN(CC)C/C(C)=C(/C)Cc1ccc([N+](=O)[O-])cc1.Cl
- Bioavailabiility (Canis familiaris [24]): 9%
- Bioavailabiility (Canis familiaris [25]): 19%
- C20 (Canis familiaris [26]): 0.4 µM
- C20 (Canis familiaris [27]): 0.05 µM
- Effective dose (Canis familiaris [8]): 0.1 mg/kg and 0.3 mg/kg
- Max APD95 (Canis familiaris [28]): 27%
- C20 (Canis familiaris [29]): <0.1 µM
- Vmax (Canis familiaris [30]): -28% and -52%
- Efficacy (Canis familiaris [31]): 2
- APD95 (Canis familiaris [19]): 66% and 55%

SMILES: CCCCCCC[N+](CC)(CC)C/C=C\Cc1ccc(Br)cc1.O=P([O-])(O)O
- Efficacy (Canis familiaris [13]): 2
- C20 (Canis familiaris [3]): 5.7 µM
- Effective dose (Canis familiaris [8]): 1 mg/kg and 3 mg/kg
- Vmax (Canis familiaris [4]): Minimal

SMILES: CC[N+](CC)(CC)CC#CCc1ccc(Cl)cc1.[I-]
- APD95 (Canis familiaris [2]): 53%
- C20 (Canis familiaris [3]): 0.3 µM
- Vmax (Canis familiaris [32]): -6%

SMILES: CCCCCCC[N+](CC)(CC)C/C=C\Cc1ccc(Cl)cc1.Cc1ccc(S(=O)(=O)[O-])cc1
- APD95 (Canis familiaris [2]): 42% and 47% and 23%

SMILES: C[N+](C)(C)C/C=C\Cc1ccc(Cl)cc1.[Cl-]
- APD95 (Canis familiaris [2]): 43%
- Bioavailabiility (Canis familiaris [33]): 8%
- C20 (Canis familiaris [3]): 0.3 µM
- Vmax (Canis familiaris [4]): Minimal
